Test results from ChEMBL document CHEMBL4270526, “A novel NAE/UAE dual inhibitor LP0040 blocks neddylation and ubiquitination leading to growth inhibition and apoptosis of cancer cells” (Eur J Med Chem, 2018).
The source made the active and inactive calls. No cut-off for these calls is given here.

What was measured:
[1] = test system: A549; experiment: Antiproliferative activity against human A549 cells after 48 hrs by CCK8 assay; type: functional, cell-based; conditions: A549, 48 h
How it was run: (§1)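 Cells seeded at 6 × 10^3 cells/well and left 12 h at 37 °C, 5% CO2. Medium then replaced with serial compound dilutions, bortezomib as positive control. After 48 h, CCK-8 added for 4 h and absorbance read at 450 nm. Three repeats; IC50 from normalized nonlinear regression of inhibition curves.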

[2] = test system: AGS; experiment: Antiproliferative activity against human AGS cells after 48 hrs by CCK8 assay; type: functional, cell-based; how it was run: as §1
[3] = test system: SK-OV-3; experiment: Antiproliferative activity against human SKOV3 cells after 48 hrs by CCK8 assay; type: functional, cell-based; conditions: SK-OV-3, 48 h; how it was run: as §1
[4] = Hemolytic activity against rabbit erythrocytes assessed as hemolysis at 100 uM measured after 1 hr; type: ADME, cell-based, Oryctolagus cuniculus, Erythrocyte; conditions: read-out: Activity
How it was run: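 Rabbit erythrocytes pelleted at 3000 rpm for 10 min, washed twice and resuspended in PBS. Mixed 1:1 with 200 μM compound solution in PBS, 1 h at 37 °C. PBS served as 0% and 1% Triton X-100 as 100% hemolysis. After centrifugation, supernatant hemoglobin read at 540 nm; % hemolysis calculated relative to the Triton and PBS controls.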

[5] = Antiproliferative activity against HUVEC after 48 hrs by CCK8 assay; type: cell-based; conditions: human, read-out: LC50
[6] = Selectivity index, ratio of IC50 for human LO2 cells to IC50 for human AGS cells; type: toxicity; conditions: LO2 cells versus AGS cells, read-out: Ratio IC50
[7] = target: T1, NEDD8 activating enzyme (Homo sapiens) (UniProt Q8TBC4+Q13564); experiment: Inhibition of NAE in human AGS cells assessed as reduction in Uba3-NEDD8 conjugation level after 24 hrs by Western blot analysis; type: cell-based
How it was run: (§2)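 AGS cells given 2, 4, 6, 8 or 10 μM compound or 0.1% DMSO for 24 h, washed in ice-cold PBS and lysed in RIPA on ice. Equal protein loads run by SDS-PAGE: non-reducing for NEDD8/SUMO/Ub conjugates, reducing for p27, NRF2, CDT1 and cleaved caspase-3. Blotted to PVDF with primary antibody overnight at 4 °C and HRP secondary, ECL detection, densitometry. Three repeats.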

[8] = target: T1, NEDD8 activating enzyme (Homo sapiens); experiment: Inhibition of NAE in human AGS cells assessed as reduction in Cullins-NEDD8 conjugation level after 24 hrs by Western blot analysis; type: cell-based; how it was run: as §2
[9] = test system: AGS; experiment: Inhibition of UAE in human AGS cells assessed as reduction in Ubc10-Ub conjugation level at 2 to 10 uM after 24 hrs by Western blot analysis; type: cell-based
How it was run: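 AGS cells (Ham's F12/10% FBS) exposed to 2, 4, 6, 8 or 10 µM compound, or 0.1% DMSO, for 24 h. RIPA lysates of equal protein run on non-reducing SDS-PAGE. Western blot for Ubc10-Ub or USE1-Ub, with densitometry. Three repeats.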

[10] = target: Serine/threonine-protein kinase Chk1 (Homo sapiens) (UniProt O14757); experiment: Inhibition of CHK1 (unknown origin) at 30 uM relative to control
[11] = target: Serine/threonine-protein kinase Chk2 (Homo sapiens) (UniProt O96017); experiment: Inhibition of CHK2 (unknown origin) at 30 uM relative to control
[12] = target: Tyrosine-protein kinase Lck (Homo sapiens) (UniProt P06239); experiment: Inhibition of LCK (unknown origin) at 30 uM relative to control
[13] = target: RAC-alpha serine/threonine-protein kinase (Homo sapiens) (UniProt P31749); experiment: Inhibition of AKT (unknown origin) at 30 uM relative to control
[14] = target: Inhibitor of nuclear factor kappa-B kinase subunit beta (Homo sapiens) (UniProt O14920); experiment: Inhibition of IKKB (unknown origin) at 30 uM relative to control
[15] = organism: Homo sapiens; experiment: Inhibition of UAE (unknown origin) assessed as reduction in Ubc10-Ub conjugation level up to 10 uM pretreated for 10 mins followed by Mg2+ and ATP addition measured after 60 mins by Western blot analysis
How it was run: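 Cell-free assay with UAE 2.5 µM, Ub 250 µM and E2 Ubc10 50 µM (stock concentrations) plus inhibitor, preincubated 10 min at 37 °C. Reaction started with 10 mM Mg2+/ATP (stock), run 60 min at 37 °C, quenched with EDTA. Non-reducing 15% SDS-PAGE, Ubc10-Ub thioester detected by western blot. No-ATP negative control.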

[16] = test system: AGS; experiment: Induction of apoptosis in human AGS cells assessed as live cells at 8 uM after 36 hrs by Annexin-V-FITC/propidium iodide staining based flow cytometry (reference value: 92.84%); type: functional
[17] = test system: AGS; experiment: Induction of apoptosis in human AGS cells assessed as necrotic cells at 8 uM after 36 hrs by Annexin-V-FITC/propidium iodide staining based flow cytometry (reference value: 1.01%); type: functional
[18] = test system: AGS; experiment: Induction of apoptosis in human AGS cells assessed as early apoptotic cells at 10 uM after 36 hrs by Annexin-V-FITC/propidium iodide staining based flow cytometry (reference value: 4.44%); type: functional
[19] = test system: AGS; experiment: Induction of apoptosis in human AGS cells assessed as necrotic cells at 10 uM after 36 hrs by Annexin-V-FITC/propidium iodide staining based flow cytometry (reference value: 1.01%); type: functional
[20] = test system: AGS; experiment: Induction of apoptosis in human AGS cells assessed as increase in cleaved caspase-3 level up to 10 uM after 24 hrs by Western blot analysis; type: functional, cell-based; how it was run: as §2
[21] = test system: AGS; experiment: Cell cycle arrest in human AGS cells assessed as accumulation at sub-G1 phase at 4 uM after 24 hrs by propidium iodide staining based flow cytometry; type: functional
How it was run: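 AGS cells seeded at 1 × 10^5/well and attached 24 h at 37 °C, 5% CO2. Exposed to 4 μM compound for varying times, then fixed in 70% ethanol at −20 °C overnight. Stained with PI/RNase buffer 15–20 min in the dark; 20000 cells per sample read by flow cytometry (488 nm excitation, FL-3 630 nm). Three repeats.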

[22] = test system: AGS; experiment: Synergistic antiproliferative activity against human AGS cells assessed as combination index constant at 1.25 uM after 48 hrs in presence of 5 nM BTZ by CCK8 assay; type: functional
How it was run: (§3)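 AGS cells at 6×10^3/well attached for 12 h, then exposed for 48 h to compound, bortezomib, or both at set concentrations. CCK-8 added for 4 h, then OD read at 450 nm. Inhibition rates E used for q = E(combo)/(E1+E2−E1×E2). Triplicate experiments.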

[23] = test system: AGS; experiment: Synergistic antiproliferative activity against human AGS cells assessed as combination index constant at 1.5 uM after 48 hrs in presence of 5 nM BTZ by CCK8 assay; type: functional; how it was run: as §3
[24] = test system: AGS; experiment: Synergistic antiproliferative activity against human AGS cells assessed as combination index constant at 1.25 uM after 48 hrs in presence of 7.5 nM BTZ by CCK8 assay; type: functional; how it was run: as §3
[25] = test system: AGS; experiment: Synergistic antiproliferative activity against human AGS cells assessed as combination index constant at 1 uM after 48 hrs in presence of 10 nM BTZ by CCK8 assay; type: functional; how it was run: as §3
[26] = test system: AGS; experiment: Synergistic antiproliferative activity against human AGS cells assessed as combination index constant at 1.5 uM after 48 hrs in presence of 10 nM BTZ by CCK8 assay; type: functional; how it was run: as §3

Sequence of Serine/threonine-protein kinase Chk1 (Homo sapiens) (O14757 whole entry): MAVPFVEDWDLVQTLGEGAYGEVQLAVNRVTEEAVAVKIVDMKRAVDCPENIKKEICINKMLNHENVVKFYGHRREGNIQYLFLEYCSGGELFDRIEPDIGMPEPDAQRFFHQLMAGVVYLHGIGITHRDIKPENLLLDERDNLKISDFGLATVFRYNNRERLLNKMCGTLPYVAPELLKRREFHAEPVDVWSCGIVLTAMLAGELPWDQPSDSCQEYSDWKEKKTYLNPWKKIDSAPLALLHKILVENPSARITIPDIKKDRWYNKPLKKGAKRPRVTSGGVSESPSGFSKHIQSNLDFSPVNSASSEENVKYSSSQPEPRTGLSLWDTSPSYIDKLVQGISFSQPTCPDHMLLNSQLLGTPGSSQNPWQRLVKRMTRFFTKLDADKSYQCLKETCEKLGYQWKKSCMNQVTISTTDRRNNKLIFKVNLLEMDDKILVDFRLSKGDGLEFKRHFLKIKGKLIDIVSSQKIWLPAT
Sequence of Tyrosine-protein kinase Lck (Homo sapiens) (P06239 2-509 limits assumed): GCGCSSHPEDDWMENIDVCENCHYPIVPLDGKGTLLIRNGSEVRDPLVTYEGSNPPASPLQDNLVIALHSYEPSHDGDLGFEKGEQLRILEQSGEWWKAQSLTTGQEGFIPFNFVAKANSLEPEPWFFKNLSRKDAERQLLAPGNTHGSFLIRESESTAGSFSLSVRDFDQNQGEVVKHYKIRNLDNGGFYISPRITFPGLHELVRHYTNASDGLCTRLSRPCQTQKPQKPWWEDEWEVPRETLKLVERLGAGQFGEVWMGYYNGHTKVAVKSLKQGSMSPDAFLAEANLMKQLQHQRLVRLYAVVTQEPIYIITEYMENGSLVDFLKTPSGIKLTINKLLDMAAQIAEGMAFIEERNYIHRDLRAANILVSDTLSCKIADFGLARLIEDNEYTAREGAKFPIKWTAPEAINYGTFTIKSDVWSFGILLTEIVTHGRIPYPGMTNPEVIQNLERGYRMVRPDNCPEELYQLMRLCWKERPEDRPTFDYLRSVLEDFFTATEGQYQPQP
Sequence of RAC-alpha serine/threonine-protein kinase (Homo sapiens) (P31749 whole entry): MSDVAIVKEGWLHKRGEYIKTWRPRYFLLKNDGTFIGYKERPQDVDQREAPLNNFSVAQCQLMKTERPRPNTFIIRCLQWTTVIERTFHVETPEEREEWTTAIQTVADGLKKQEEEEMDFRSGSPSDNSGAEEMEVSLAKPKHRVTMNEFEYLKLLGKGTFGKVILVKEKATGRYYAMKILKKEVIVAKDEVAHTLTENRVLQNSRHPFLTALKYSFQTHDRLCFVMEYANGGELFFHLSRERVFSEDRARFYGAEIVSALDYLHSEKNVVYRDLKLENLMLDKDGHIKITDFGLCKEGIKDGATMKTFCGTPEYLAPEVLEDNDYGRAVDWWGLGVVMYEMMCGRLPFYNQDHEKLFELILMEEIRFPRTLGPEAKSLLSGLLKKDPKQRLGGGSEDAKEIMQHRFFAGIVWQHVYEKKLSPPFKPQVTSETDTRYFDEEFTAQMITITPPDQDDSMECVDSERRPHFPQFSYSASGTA
Sequence of Serine/threonine-protein kinase Chk2 (Homo sapiens) (O96017 whole entry): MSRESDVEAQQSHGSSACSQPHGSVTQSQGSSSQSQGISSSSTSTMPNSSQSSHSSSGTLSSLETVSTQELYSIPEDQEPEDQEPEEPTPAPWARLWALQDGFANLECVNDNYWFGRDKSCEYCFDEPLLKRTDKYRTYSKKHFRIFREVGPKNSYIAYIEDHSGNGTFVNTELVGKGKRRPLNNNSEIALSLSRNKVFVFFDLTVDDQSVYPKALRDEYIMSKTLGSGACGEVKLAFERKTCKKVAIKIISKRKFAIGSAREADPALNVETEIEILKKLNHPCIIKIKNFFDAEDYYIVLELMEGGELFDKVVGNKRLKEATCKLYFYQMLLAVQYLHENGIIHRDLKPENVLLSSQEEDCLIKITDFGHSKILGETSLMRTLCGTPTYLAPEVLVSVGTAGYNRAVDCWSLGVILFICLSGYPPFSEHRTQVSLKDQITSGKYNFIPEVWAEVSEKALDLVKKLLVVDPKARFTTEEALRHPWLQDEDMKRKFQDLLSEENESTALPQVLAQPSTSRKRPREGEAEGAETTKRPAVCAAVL
Sequence of Inhibitor of nuclear factor kappa-B kinase subunit beta (Homo sapiens) (O14920 whole entry): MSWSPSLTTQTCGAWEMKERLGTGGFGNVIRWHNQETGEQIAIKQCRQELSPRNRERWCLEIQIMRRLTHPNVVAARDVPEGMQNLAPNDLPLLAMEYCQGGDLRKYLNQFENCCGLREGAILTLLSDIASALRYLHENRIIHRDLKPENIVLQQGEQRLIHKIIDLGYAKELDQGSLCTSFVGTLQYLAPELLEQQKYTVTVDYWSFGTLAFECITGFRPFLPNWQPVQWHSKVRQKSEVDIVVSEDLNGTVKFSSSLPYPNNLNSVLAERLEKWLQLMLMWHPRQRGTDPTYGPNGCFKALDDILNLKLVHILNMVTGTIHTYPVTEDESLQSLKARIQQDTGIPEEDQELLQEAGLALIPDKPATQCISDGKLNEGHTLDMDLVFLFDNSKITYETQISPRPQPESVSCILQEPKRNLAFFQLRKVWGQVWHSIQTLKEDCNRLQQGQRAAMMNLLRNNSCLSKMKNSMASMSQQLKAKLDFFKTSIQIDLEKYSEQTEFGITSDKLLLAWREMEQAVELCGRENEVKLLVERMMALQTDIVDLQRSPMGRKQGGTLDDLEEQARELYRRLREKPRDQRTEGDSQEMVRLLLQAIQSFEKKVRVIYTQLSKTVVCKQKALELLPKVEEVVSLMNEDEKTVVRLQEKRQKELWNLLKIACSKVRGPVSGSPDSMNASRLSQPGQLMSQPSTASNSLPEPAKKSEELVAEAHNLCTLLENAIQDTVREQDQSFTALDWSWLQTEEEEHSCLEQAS

SMILES: O=c1cc(-c2ccc(-c3ccccc3)cc2)c2ccc(N3CCC(NCCc4ccccc4)CC3)cc2o1
- IC50 [1]: 2140 nM
- IC50 [2]: 760 nM
- IC50 [3]: 3.29 µM
- hemolysis at 1 h, 100 µM [4]: < 10%
- CC50 at 48 h [5]: 10.7 µM
- selectivity ratio [6]: 14 to 18
- inhibition [7]: Dose-dependent effect
- inhibition [8]: Dose-dependent effect
- inhibition [9]: Active
- inhibition [10]: 1.01%
- inhibition [11]: 9.44%
- inhibition [12]: -2.51%
- inhibition [13]: 9.87%
- inhibition [14]: 1.07%
- inhibition [15]: Active
- Activity [16]: 9.88%
- Activity [17]: 4.71%
- Activity [18]: 38.71%
- Activity [19]: 9.14%
- Activity [20]: Active
- Activity [21]: Active
- CI [22]: 4.34
- CI [23]: 1.15
- CI [24]: 3.1
- CI [25]: 1.14
- CI [26]: 1.35
